Experimental data published in PubChem BioAssay AID651999 (Sanford-Burnham Center for Chemical Genomics, 2013).
Among all 360,000 compounds or so, about 1,400 (0.39%) were called active. For the sample, actives were picked, then their nearest neighbours and some compounds at random. A number with no mark means an inactive call.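 How the source made its calls: active means pattern-corrected inhibition above about 35%, with an unprinted fluorescence ratio check between 0.5 and 1.5 (limit read from the data, passing the limit was not always enough); inactive means the rest.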

What follows are compounds tested against COP9 signalosome complex subunit 5 (Homo sapiens) (UniProt Q92905) (assay: CSN5 deneddylase inhibitors on cullin-RING ligase – biochemical, fluorescence polarization, uHTS, primary screen (AID 651999;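 further: 0% = enzyme with substrate and 100% = substrate without enzyme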)). Settings: Purified CSN, SCF-Nedd8-OG deneddylation, at 12.5 µM, hits give high values.
How it was run: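 Assay system: purified human Csn5 enzyme expressed in HEK293T cells; measure: % inhibition; also added: SCFSkp2-Nedd8OG substrate at 10 nM final; technique: fluorescence polarization; times: reaction 90 min, room temperature; medium: Tris buffer pH 7.5, NaCl, DTT, Tween-20, trehalose, ovalbumin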

Sequence of COP9 signalosome complex subunit 5 (Homo sapiens) (Q92905 whole entry, looked up, one chain of several): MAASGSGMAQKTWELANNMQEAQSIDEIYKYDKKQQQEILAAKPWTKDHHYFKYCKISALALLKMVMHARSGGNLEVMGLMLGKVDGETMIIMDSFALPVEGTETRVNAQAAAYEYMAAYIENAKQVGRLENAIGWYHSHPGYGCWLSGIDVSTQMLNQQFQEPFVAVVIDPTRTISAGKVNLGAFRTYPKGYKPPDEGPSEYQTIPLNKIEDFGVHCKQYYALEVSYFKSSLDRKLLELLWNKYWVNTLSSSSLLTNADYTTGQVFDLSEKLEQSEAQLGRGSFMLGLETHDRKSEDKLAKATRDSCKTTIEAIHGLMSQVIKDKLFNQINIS

SMILES | inhibition
Cc1cccc(NC(=O)C2CC(=O)OC23CCCC3)c1 (configuration not stated) | -1.93%
Cc1ccc(-c2nc3c(C)cc(Br)cn3c2Cc2ccccc2)cc1 | -3.35%
Cc1ccc(CC2C(=O)N(c3ccc(F)cc3)C(=O)C2C)cc1 (configuration not stated) | -0.88%
O=C(Nc1ccncc1)c1cc(-c2ccccn2)nc2ccc(Br)cc12 | 51.3% (active)
CC1(C)O[C@H]2CC(=O)OCC23[C@H]2CC[C@@]4(C)[C@H](c5ccoc5)OC(=O)[C@H]5O[C@]54[C@]2(C)C(=O)C[C@@H]13 (some centres not stated) | -1.16%
Cc1ccc(CNS(=O)(=O)c2ccc3c(c2)N(C)CCO3)cc1 | -2.61%
CCN(C(=O)Cc1c(C(=O)O)n(CC)c2ccccc12)c1ccccc1C | -2.24%
C=CCC1=C/C(=C\c2c(N)n3nc(CC(=O)N4CCOCC4)sc3nc2=O)C=C(OC)C1=O | 72.5% (active)
NC(=S)c1ccc(C(N)=S)o1 | 2.12%
CN1CCNC(=O)C1CC(=O)N1CC=C(c2ccc(F)cc2)CC1 (configuration not stated) | -1.53%
COc1cccc(C(O)c2ncc(-c3ccc4ccccc4c3)[nH]2)c1 (configuration not stated) | -4.1%
O=C(CC1Oc2ccccc2NC1=O)NCCCN1CCN(Cc2ccccc2)CC1 (configuration not stated) | -8.5%
O=C(Nc1cccnc1)c1cc2cc(Br)ccc2oc1=O | 5.43%
Cn1c2ccccc2c2cc(/C=C(\NC(=O)c3ccccc3)C(=O)NCC(=O)O)ccc21 | 60.8% (active)
CC1(C)CC(=O)C2=C(C1)NCN(CCCN1CCOCC1)C2 | -5.59%
Oc1ccc(N=Cc2c(O)ccc3ccccc23)cc1 | 58.2% (active)
Cc1cc(F)ccc1S(=O)(=O)Nc1ncnc2scc(-c3ccc(F)cc3)c12 | 0.77%
CCN(CC(=O)Nc1ccc2c(c1)OCCO2)Cc1cc(=O)oc2cc(C)c(C)cc12 | 4.55%
CCOC(=O)c1cc(NC(=O)c2ccc(Cl)cc2)c(=O)oc1-c1ccccc1 | -2.25%
CCCn1c(C)cc(-c2csc(NC(=O)CCc3nc4ccccc4c(=O)[nH]3)n2)c1C | 5.04%
CCc1ccccc1OCC(=O)Nc1ccc2c(c1)OCCO2 | 1.42%
Cc1cccc(-c2cnc(C(O)c3ccc4ccccc4c3)[nH]2)c1 (configuration not stated) | 39.3% (active)
Cc1cc(O)c(Sc2ccccc2)c(=O)o1 | 0.39%

SMILES | inhibition
OC[C@@H]1CN(Cc2cccs2)C[C@H](n2cnc3c(Nc4ccccc4)ncnc32)O1 | 1.6%
O=C1CSC(c2ccc(Cl)cc2)N1 (configuration not stated) | -5.2%
Cc1ccn(CCC(=O)N2c3ccccc3CC2C)n1 (configuration not stated) | 0.86%
CCOc1ccc(NS(=O)(=O)c2ccc(C)c(C(N)=O)c2)cc1 | 8.11%
O=C(Nc1ccc(C2CC2(Cl)Cl)cc1)c1cccc([N+](=O)[O-])c1 (configuration not stated) | -0.73%
COc1ccc(NS(=O)(=O)c2ccc(C)c(C(=O)NCC(c3cccs3)N3CCOCC3)c2)cc1 (configuration not stated) | 1.17%
CCc1ccc(CNC(=O)CCc2nc(-c3cccs3)no2)cc1 | 90.8% (active)
O=C(CCN1C(=O)c2ccccc2C1=O)NNC(=O)c1ccc(Cl)cc1Cl | -5.29%
O=c1ccc(-c2ccc(S(=O)(=O)Nc3ccccc3)o2)n[nH]1 | 6.31%
COc1ccc(C(c2nnnn2C2CCCC2)N2CCN(C/C=C/c3ccccc3)CC2)cc1 (configuration not stated) | -3.45%
CC1COc2ccccc2N1S(=O)(=O)c1ccccc1 (configuration not stated) | -12.8%
Cc1nc(SCC(=O)NC2CCCCC2C)c(C#N)c(C)c1C (configuration not stated) | 0.75%
CC1(C)C2CCC1(CS(=O)(=O)NCCc1c[nH]c3ccccc13)C(=O)C2 (configuration not stated) | -3.93%
O=C(COc1ccc2c(C(F)(F)F)cc(=O)oc2c1)Nc1ccc2c(c1)OCCO2 | 187% (active)
CC1CC(C)CN(C(=O)CCNC(=O)Cn2cnc3ccccc3c2=O)C1 (configuration not stated) | -0.46%
Cc1nc([N+](=O)[O-])cn1CC(=O)Nc1ccc2c(c1)OCO2 | -0.35%
CCCSc1nc2sc3c(c2c(=O)n1-c1ccc(OC)cc1)CCN(C)C3 | 7.27%
O=C1CC(c2c(F)cccc2Cl)C(n2cncn2)C(O)=C1C1NCCc2ccccc21 (configuration not stated) | -3.94%
Cc1ccccc1-n1nc(C)c2cc(C(=O)NC3CC3)sc21 | -0.46%
Fc1ccc(-n2c(Cc3ccccc3)nnc2SCc2nc(-c3ccc(Cl)cc3)no2)cc1 | 5.36%
COc1ccc2c(c1)c(=Cc1ccc(N(C)C)cc1)c1cc(-c3ccccc3)[n+](C)n12 | 61.6% (active)
N#C/C(=C\C1=C(N2CCOCC2)C(=C\c2ccccc2)/CC1)C(=O)Nc1ccccc1F | 59.9% (active)
CCCNC(=O)C(=O)Nc1cc2c3c(c1)CCC(=O)N3CCC2 | -1.23%

SMILES | inhibition
O=C(COc1ccc(S(=O)(=O)N2CCCCC2)cc1)NCc1ccccn1 | -4.23%
CCC(C)N1C(=O)S/C(=C/c2ccc(Sc3nc4ccccc4[nH]3)o2)C1=O (configuration not stated) | 4.54%
Cc1cc(Br)cn2c(Cc3ccsc3)c(-c3ccc(C#N)cc3)nc12 | 77.2% (active)
C=CCN(c1ccc(Cl)cc1)S(=O)(=O)c1cccc(C(=O)OCC(=O)N(C)C)c1 | -4.63%
CN(C)N=Nc1ccc2nc[nH]c2c1 | -1.48%
O=C(C(=O)N1CCc2ccccc2C1)c1c[nH]c2ccccc12 | 3.61%
O=C(NCCc1ccccc1)C(=O)NCC1OCCN1S(=O)(=O)c1cccs1 (configuration not stated) | 0%
CSCCC(NS(=O)(=O)c1ccc(C)cc1)C(=O)N(C)CC(=O)Nc1ccccc1Br (configuration not stated) | 1.95%
COc1ccc(-n2nnc3c(=O)n(CC(=O)N4CCC(Cc5ccccc5)CC4)cnc32)cc1 | -0.9%
CCCCCCCC1(C)NC(=O)N(CC(=O)Nc2cc(C)on2)C1=O (configuration not stated) | -7.92%
NC(=O)c1c(NC(=O)CSc2nnc(-c3ccco3)n2N)sc2c1CCCC2 | 10.7%
O=C1Nc2cc(C(=O)N3CCN(c4ccc(F)cc4)CC3)ccc2NC1CSCc1cccc(F)c1 (configuration not stated) | 51.2% (active)
O=C(COc1ccc([N+](=O)[O-])cc1)Nc1ccc(N2CCCC2)cc1 | 45.2% (active)
COc1ccc(NC(=O)CSc2nc3ccccc3c(=O)n2C)cc1 | 81.7% (active)
Cc1cc2nc(-c3ccc(Cl)cc3)c(Cc3cccc(F)c3)n2c(C)c1Br | 3.52%
COc1ccccc1CNC(=O)CCCNS(=O)(=O)c1cccc2nsnc12 | 1.39%
Cc1ccc(-n2nc3ccc(NC(=O)/C=C/c4ccco4)cc3n2)cc1C | 62.3% (active)
CCSc1nc(C)c(CCOc2cccc(C)c2)c(=O)[nH]1 | -18.6%
CC(=O)c1cc(NC(=O)c2ccccc2)c(=O)oc1/C=C/N(C)C | 55.4% (active)
O=C(COC(=O)C1CCCCC1)Nc1ccc([N+](=O)[O-])cc1 | -5.15%
COc1ccc(NC(=O)CC2SC(N3CCCCC3)=NC2=O)cc1OC (configuration not stated) | 0.22%
CCOc1ccc(NC(=O)CN(C)CC(=O)NC(C)c2ccccc2)cc1OCC (configuration not stated) | 2.1%
O=C(Nc1ccc(Cl)c(Cl)c1)c1ccccc1NC(=O)C1CC=CCC1C(=O)O (configuration not stated) | -4.09%

SMILES | inhibition
Cc1cccn2c(=O)c3cc(C(=O)NC4CCCCC4)sc3nc12 | 38.6% (active)
CN(CC(=O)NC1CCCCC1)S(=O)(=O)c1cccc2cccnc12 | -6.5%
Nc1nnc2c(C(F)(F)F)nc3ccccc3n12 | 0.57%
O=C(Nc1ccc(N2CCN(C(=O)c3cccs3)CC2)cc1)c1cccnc1Cl | -0.71%
O=C(CN1CCN(c2ncc(C(F)(F)F)cc2Cl)CC1)Nc1ccc2c(c1)OCO2 | 4.43%
CCOC(=O)C1CCN(C(=O)CC2C(=O)N(Cc3ccccc3)C(C)c3nc4ccccc4n32)CC1 (configuration not stated) | 4.78%
Cc1ccc([C@H]2C[C@H](O)[C@@H](n3cc(COC(=O)c4ccccc4)nn3)CN2CC2CCCCC2)cc1 | -1.77%
COc1ccc(Nc2cc(Sc3ccc(OC)cc3)ncn2)cc1 | -0.7%
O=C(Nc1cc2c3c(c1)C1CCCC1CN3CC1CCCC21)c1ccc([N+](=O)[O-])cc1 (configuration not stated) | -4.37%
COc1cc(/C=C(\C#N)c2nc3ccccc3[nH]2)ccc1O | 73.3% (active)
Cc1ccc(NC(=O)COc2ccc(/C=N\NC(=O)c3cccnc3)cc2)cc1C | 158% (active)
C/C(=N/NS(=O)(=O)c1ccccc1)c1ccc(NC(=O)C(F)(F)F)cc1 | -3.71%
CCC(C)Cn1c(O)cc2nn(-c3nc4ccccc4s3)c(=O)c-2c1C (configuration not stated) | 35.4% (active)
CN1CCN(c2ccc(S(=O)(=O)N3CCOCC3)cc2NC(=O)CCc2ccccc2)CC1 | 2.64%
C=CCSc1nnc(Cn2c(=O)sc3ccccc32)n1C | 7.9%
CC(NC(=O)C(=O)N/N=C/c1ccc(Cl)cc1)c1ccccc1 (configuration not stated) | -2.35%
O=c1c2ccccc2c(-c2ccccc2)nn1-c1ccccn1 | 0.93%
O=C(NCC1CCCO1)/C(=C/c1ccc(Cl)cc1)NC(=O)c1ccccc1 (configuration not stated) | -2.86%
Cn1ccnc1-c1nnn(-c2ccc(F)cc2)n1 | -1.15%
O=C(CN1C(=O)CCS(=O)(=O)c2ccccc21)NCc1ccc(F)cc1 | 2.38%
COC(=O)c1c(-c2cccs2)csc1NC(=O)CSc1ncnc2sc(C)c(C)c12 | -5.37%
C/C(=N\NC(N)=S)c1cccnc1 | -5.1%
O=S(=O)(Nc1ccc2ccccc2c1)N1CCCCC1 | -1.67%
